Compounds with a hit are over-represented: about 1.5% of the library has one in this group of screens.
dFosB activator = mouse delta FosB homodimer activation. P13346. purified delta FosB, TAMRA-CDK5 oligo fluorescence polarization; percent of positive-control signal above neutral wells. activation, % at 25 µM. hit rate 0.99% among 340,000. AID 493131;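 active = mean activation above about 17%, with every replicate also reaching it, limit read from the data, passing the limit was not always enough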
S100A4 inh HTS = blocks human S100A4 binding to myosin IIA peptide; P26447; S100A4/TAMRA-MyoIIA peptide fluorescence polarization; inhibition, % at 10.7 µM; hit rate 0.14% among 360,000; AID 652163;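 active = mean inhibition of at least 70% across replicates, with every replicate also reaching that level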
Target sequence (P26447 whole entry, looked up): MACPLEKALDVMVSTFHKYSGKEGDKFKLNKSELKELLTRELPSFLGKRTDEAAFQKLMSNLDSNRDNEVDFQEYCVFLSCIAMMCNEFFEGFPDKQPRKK
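System – human S100A4 monomer protein, biochemical binding assay · Buffer or medium – Calcium-containing HEPES buffer, pH 7.2 · Timing – 5 min between mix addition and reading · Also added – TAMRA-labelled myosin IIA heavy-chain peptide probe, 5 nM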
RAD54 branch = RAD54 (human) branch migration inhibition; inhibition, % at 10.4 µM; hit rate 0.14% among 360,000; RAD54 Holliday junction branch migration, FAM/BHQ fluorescence;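 active = mean normalized replicate activity at least 40 and at least half of replicates scoring 40 or more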;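 note: inhibitors cause a drop in the FAM fluorescence signal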
MLL AF4-AF9 inh = inhibitors of human MLL-AF4/AF9 interaction; P42568; AlphaScreen, biotin-AF4 peptide binding to FLAG-AF9; inhibition, % at 10 µM; hit rate 0.47% among 350,000; AID 651704;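 active = every replicate reaching a set inhibition limit, whatever the replicate mean, cut at about 25% in these data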
RAD52 inh = RAD52 (human) annealing inhibition | inhibition, % at 18.7 µM | recombinant RAD52 DNA annealing, FRET fluorescence | hit rate 0.46% among 360,000 | P43351;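 active = every replicate showing at least 50% inhibition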
Target sequence (P43351 whole entry, looked up): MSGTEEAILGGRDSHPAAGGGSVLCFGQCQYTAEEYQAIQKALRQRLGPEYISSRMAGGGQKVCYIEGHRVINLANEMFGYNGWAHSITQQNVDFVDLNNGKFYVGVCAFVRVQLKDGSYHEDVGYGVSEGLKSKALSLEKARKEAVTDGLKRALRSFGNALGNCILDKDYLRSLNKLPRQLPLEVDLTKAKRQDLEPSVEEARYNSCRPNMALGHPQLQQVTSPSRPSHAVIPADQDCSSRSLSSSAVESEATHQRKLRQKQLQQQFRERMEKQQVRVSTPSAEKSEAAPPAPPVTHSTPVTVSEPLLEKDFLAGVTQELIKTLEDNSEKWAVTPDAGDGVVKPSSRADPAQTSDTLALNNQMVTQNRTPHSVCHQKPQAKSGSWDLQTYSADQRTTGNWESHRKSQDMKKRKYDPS
DNA binder FP = DNA binding artifact in RAD52 counter-screen; shares compounds with RAD52 inh; Salmon sperm DNA/acridine orange FP displacement; AC50, µM; hit rate 8% among 1,000;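 active = fitted half-maximal concentration for signal loss at or below twice the highest dose tested, in every separate run, actives reach about 64 µM in these data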
Numbers stand for hits; 0 = inactive; ? = inconclusive; - = not tested or not shown; ! = not confirmed by another sample.

SMILES	dFosB activator	S100A4 inh HTS	RAD54 branch	MLL AF4-AF9 inh	RAD52 inh	DNA binder FP
N#Cc1ccc(C(=O)NCC(c2ccco2)N2CCCC2)cc1 (stereo unspecified)	0	-	0	-	-	-
CN1c2ccc(C3=CCCCC3)cc2[C@@H]2[C@@H](CCN2C(=O)C2CCCCC2)[C@@H]1CO	-	0	-	?	0	-
COCC#Cc1ccc([C@H]2[C@H](CO)N3CCCCN(C(=O)CN(C)C)C[C@@H]23)cc1	-	0	0	0	0	-
CN1Cc2c(N3CCOCC3)nc3sc(C(=O)c4ccccc4)c(N)c3c2CC1(C)C	0	0	-	-	59.8	0
COc1ccc2sc(N(CCCN(C)C)C(=O)c3ccc(S(=O)(=O)N4CCCc5ccccc54)cc3)nc2c1	0	0	0	31.5	76.6	0
CN(C)CCCNC(=S)N(CCN(C)C)Cc1cc2cc3c(cc2[nH]c1=O)OCCO3	0	0	0	0	83.9	0
C[C@@H]1CCCCO[C@H](CN(C)C(=O)CCCN(C)C)[C@@H](C)CN([C@H](C)CO)C(=O)c2cc(NS(=O)(=O)c3ccc(F)cc3)ccc2O1	-	0	0	0	0	-
C/C(=N\NC(=O)c1c(Cl)c(C)nn1C)c1ccc(NC(=O)C2CCC2)cc1	0	0	0	0	0	-
NC(COCc1ccccc1)c1csc(Nc2ccc(C(=O)c3ccccc3)cc2)n1 (stereo unspecified)	-	0	0	0	58	0
COc1cccc(NC(=O)c2cc(=O)c3ccccc3o2)c1	0	0	0	0	0	-
CCS(=O)(=O)N1CC2(CN(Cc3ccc(F)cc3)[C@H](CO)c3c2c2ccc(OC)cc2n3C)C1	-	-	-	0	-	-
CN(C)CCCN(C(=O)c1ccc2c(c1)CCCC2)c1nc2c(F)cccc2s1	0	0	0	31.9	74.5	0
CCCCCCCCCCCCCCCC[N+](C)(C)CC	0	0	51	0	81	?
O=C(C1CCC1)N1CC2(C1)[C@@H](c1ccccc1)[C@H](CO)N2C(=O)c1ccccn1	-	0	-	0	0	-
COc1ccc(-c2cc(CNc3nc(NCc4ccccc4OC)nc4ccsc34)on2)cc1	-	0	0	0	61.4	0
CCn1c(C)nc2cc(N)ccc21	0	0	-	0	93.2	0
COc1ccc2c(c1)CC1c3c(cc4c(c3-2)OCO4)CC[N+]1(C)[O-] (stereo unspecified)	0	0	61.5	0	82.4	?
O=C(NC1CCCC1)N1CC2(C1)[C@H](c1ccccc1)[C@@H](CO)N2S(=O)(=O)Cc1ccccc1	-	0	-	0	0	-
C[C@H](CO)N1C[C@H](C)[C@@H](CN(C)Cc2ccc(C(=O)Nc3ccccc3N)cc2)Oc2ccc(NS(=O)(=O)c3cn(C)cn3)cc2CC1=O	-	0	-	0	0	-
Cc1ccc2nc(N/N=C/c3ccccc3C#N)nc(-c3ccccc3)c2c1	0	0	0	0	0	-
CCOC(=O)c1c(CN(C)C)n(C)c2c(O)c(N=NC(N)=O)c3ccc(Br)cc3c12	0	0	58	0	101	0
COc1ccc(-c2cc(NC=O)c3ncc(-c4cccc(C(=O)NCCN(C)C)c4)n3c2)c(OC)c1	-	0	0	0	56.8	0
Cc1cccc2c1-c1sc(C(=O)NCCCN3CCC(C)CC3)cc1CO2	0	0	0	0	61	0
COc1cc(NCCCCC(C)N)c2nccc(C)c2c1 (stereo unspecified)	-	0	0	0	75.8	0
CN1CCc2c(sc(N)c2C(=O)O)C1	0	0	-	?	74	0
SMILES	dFosB activator	S100A4 inh HTS	RAD54 branch	MLL AF4-AF9 inh	RAD52 inh	DNA binder FP
Cc1cc(N2CCOCC2)nc2ccc(NC(=S)NC(C)C)cc12	0	0	0	0	52.8	0
CCCCCCCCCCCCCCCC[N+](C)(C)CCl	0	0	-	0	88	31µM
CCN(CC)CCOC(=O)c1ccc(N=CC2=C(O)CC(C)(C)CC2=O)cc1	0	0	-	0	70.9	0
O=C(NCC[C@@H]1CC[C@@H](NC(=O)C2CCC2)[C@H](CO)O1)c1cc(Cl)cc(Cl)c1	-	0	0	0	0	-
CSc1ccc2c(c1)C(N1CCN(C)CC1)Cc1ccccc1S2 (stereo unspecified)	19.0!	0	0	0	52.0	0
CCOC(=O)N1CCN(C(=S)Nc2ccc3nc(N4CCN(CC)CC4)cc(C)c3c2)CC1	0	0	0	0	53.7	0
Cc1n[nH]c(C)c1S(=O)(=O)N1CCc2ccccc21	0	-	0	-	-	-
O=C(C[C@@H]1C=C[C@H](NC(=O)Nc2ccc(F)cc2)[C@H](CO)O1)NCc1cccc(F)c1	-	0	0	0	0	-
COc1ccc(NC(=S)NC23CN4CN(CN(C4)C2)C3)c(OC)c1	0	0	-	0	86.4	0
COc1c(S(=O)(=O)NCCCn2ccnc2)ccc(Cl)c1Cl	0	0	0	0	0	-
C[C@H]1CN([C@@H](C)CO)C(=O)c2cc(C#Cc3ccncc3)cnc2O[C@H]1CN(C)C(=O)CN(C)C	-	0	-	0	0	-
COc1ccc(S(=O)(=O)N(C)C[C@@H]2OCCCC[C@@H](C)Oc3ccc(NC(=O)CCCN(C)C)cc3C(=O)N([C@H](C)CO)C[C@H]2C)cc1	-	0	0	0	0	-
Cc1ccc(-c2csc(N(CCCN(C)C)C(=O)c3ccco3)n2)cc1	0	0	-	0	63.7	0
C[C@H](CO)N1C[C@H](C)[C@H](CN(C)C(=O)Nc2cccc3ccccc23)Oc2c(NS(=O)(=O)c3cccs3)cccc2C1=O	-	0	0	0	0	-
Nc1ccc2nc[nH]c2c1	0	0	-	0	84.5	0
Oc1ccc(-c2sc(Nc3ccccc3)n[n+]2-c2ccc(F)cc2)cc1	0	0	0	0	0	-
Cc1ccc(-c2ccc3c(c2)O[C@@H](CN(C)C(=O)CC2CC2)[C@@H](C)CN([C@H](C)CO)S3(=O)=O)cc1	-	0	0	0	0	-
CC(=O)OCn1ncc(N2CCOCC2)c(Br)c1=O	0	0	0	42.5	94.3	0
COc1cc(OC)c2c(-c3ccccc3)cc(=O)oc2c1C(CCN1CCOCC1)c1ccc2c(c1)OCO2 (stereo unspecified)	0	0	0	0	0	-
C[C@H]1CN([C@@H](C)CO)C(=O)c2cccc(NS(=O)(=O)c3ccc(F)cc3)c2O[C@H]1CN(C)Cc1ccc(C(=O)Nc2ccccc2N)cc1	-	0	-	0	0	-
COc1ccccc1NC(=O)Cn1nnc(C(=O)NCc2ccc3c(c2)OCO3)c1N	?	0	0	0	0	-
C[C@@H]1CN([C@@H](C)CO)C(=O)Cc2cc(NC(=O)C3CC3)ccc2O[C@@H]1CN(C)CC1CC1	-	0	0	0	0	-
CC[C@H](C)Cc1cn([C@@H](CCCN=C(N)N)C(=O)NCCCCCCCCCCC(=O)N2CCNCC2)nn1	0	0	0	0	52	0

Assay outcomes: PubChem BioAssay, Broad Institute
